# Where “and” joins values, the source holds several entries; their conditions need not be identical. Identical values can stand only once.
# How the values were obtained:
# [1] = Biochemical analysis of serum AST and ALT; format: in vivo, BALB/c mice; details: for level of AST: serum, after treatment, P = 0.072
# Summary of the method: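 Female BALB/c mice (about 20 g, 6–7 weeks), 5 per group, were infected subcutaneously at the tail base with L. major promastigotes and then given topical ointment treatments. After 28 days, serum was drawn and AST and ALT were measured with a commercial kit. The manufacturer's normal ranges were ALT 75–90 IU/l and AST 125–155 IU/l.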
# [2] = tested on: human blood suspension; test: Hemolytic assay, spectrophotometric, free hemoglobin at 540 nm; format: cell-based
# [3] = tested on: L. major; test: In vivo anti-leishmanial effects, lesion size after topical ointment treatment; design: species or system BALB/c mice; details: group receiving amphotericin B
# Summary of the method: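 Female BALB/c mice (about 20 g, 6–7 weeks), 5 per group, were injected subcutaneously at the tail base with 1.5 × 10^6 stationary-phase L. major promastigotes. Nodules and ulcers formed by day 21, and lesion amastigotes were confirmed by microscopy at 1000×. Topical ointments were given over 28 days, with vehicle ointment or PBS as controls. Lesion diameter was measured weekly with a dial micrometer before and after treatment.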
# [4] = tested on: L929 cell line; test: Cell toxicity assay; format: cell-based
# [5] = tested on: L. major promastigotes; test: In vitro anti-promastigote activity, viability by eosin 0.1% vital stain; format: cell-based; details: Leishmania major, 48 h
# Summary of the method: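 L. major promastigotes (strain MRHO/IR/75/ER) were kept in RPMI 1640 (pH 7.4) with 20% FBS, 25 mM HEPES and penicillin/streptomycin at 24 °C, passaged every 3 days. Log-phase cells (100 µl at 1 × 10^6/ml) received 100 µl of test compound solution; PBS was the negative control. Plates were held at 26 °C.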
# [6] = 12 h, composition as in the label, concentration of controls not given
# [7] = 24 h, composition as in the label, concentration of controls not given
# [8] = 48 h, composition as in the label, concentration of controls not given
# [9] = 6 h, composition as in the label, concentration of controls not given
Molecule,"toxicity judged by AST and ALT ([1]; blood samples after 28 days, in words)",level of AST [1],"Hemolytic activity (%) ± SD ([2]; 12 h, amphotericin B 500 µg/ml)","Hemolytic activity (%) ± SD ([2]; 24 h, amphotericin B 500 µg/ml)","Hemolytic activity (%) ± SD ([2]; 48 h, amphotericin B 500 µg/ml)",wound size after 28 days ([3]; after 28 days of treatment),wound size before treatment ([3]; before treatment),"Cytotoxic activity (%) ± SD ([4]; 6 h, amphotericin B 500 µg/ml)","Cytotoxic activity (%) ± SD ([4]; 12 h, amphotericin B 500 µg/ml)","Cytotoxic activity (%) ± SD ([4]; 24 h, amphotericin B 500 µg/ml)","toxicity in the MTT assay ([4]; in words, chitosan at 10, 50, and 100 mg/ml)",IC50 [5],"Hemolytic activity (%) ± SD [2, 6]","Hemolytic activity (%) ± SD [2, 7]","Hemolytic activity (%) ± SD [2, 8]","Cytotoxic activity (%) ± SD [4, 9]","Cytotoxic activity (%) ± SD [4, 6]","Cytotoxic activity (%) ± SD [4, 7]"
C[C@@H]1[C@H](O)[C@@H](C)/C=C/C=C/C=C/C=C/C=C/C=C/C=C/[C@H](O[C@@H]2O[C@H](C)[C@@H](O)[C@H](N)[C@@H]2O)C[C@@H]2O[C@](O)(C[C@@H](O)C[C@@H](O)[C@H](O)CC[C@@H](O)C[C@@H](O)CC(=O)O[C@H]1C)C[C@H](O)[C@H]2C(=O)O [Amphotericin B],highest drug toxicity,higher compared to the other treatment groups,13.9% and 13.9 ± 0.4%,17.9% and 17.9 ± 0.9%,18.4% and 18.4 ± 0.9%,1.59 mm,15.71 mm,0.43 ± 0.03%,0.41 ± 0.07%,0.41 ± 0.04%,significantly lower than those of cisplatin,256 µg/mL,–,–,–,–,–,–
CNC[C@H](O)[C@@H](O)[C@H](O)[C@H](O)CO.[O]=[Sb](=[O])[OH] [Glucantime],–,higher compared to the other treatment groups,–,–,–,–,–,–,–,–,–,–,15.6 ± 0.5%,18.6 ± 0.6%,20.3 ± 0.8%,0.43 ± 0.002%,0.38 ± 0.01%,0.35 ± 0.02%
Triton X100,–,–,–,–,–,–,–,–,–,–,–,–,90.1 ± 4.5%,99.4 ± 0.5%,100 ± 0.0%,0.14±-0.002%,0.11 ± 0.02%,0.11 ± 0.006%

# Source: publication PMC12040810 (AMB Express, 2025)
